Key:
[1] = biological target: T1, Serine/threonine-protein kinase TBK1 (Homo sapiens, UniProt Q9UHD2); experiment: Displacement of tracer K5 from NLuc fused TBK1 (unknown origin) expressed in HEK293 cells by NanoBRET assay; assay type: cell-based
T1 sequence (Q9UHD2 whole entry): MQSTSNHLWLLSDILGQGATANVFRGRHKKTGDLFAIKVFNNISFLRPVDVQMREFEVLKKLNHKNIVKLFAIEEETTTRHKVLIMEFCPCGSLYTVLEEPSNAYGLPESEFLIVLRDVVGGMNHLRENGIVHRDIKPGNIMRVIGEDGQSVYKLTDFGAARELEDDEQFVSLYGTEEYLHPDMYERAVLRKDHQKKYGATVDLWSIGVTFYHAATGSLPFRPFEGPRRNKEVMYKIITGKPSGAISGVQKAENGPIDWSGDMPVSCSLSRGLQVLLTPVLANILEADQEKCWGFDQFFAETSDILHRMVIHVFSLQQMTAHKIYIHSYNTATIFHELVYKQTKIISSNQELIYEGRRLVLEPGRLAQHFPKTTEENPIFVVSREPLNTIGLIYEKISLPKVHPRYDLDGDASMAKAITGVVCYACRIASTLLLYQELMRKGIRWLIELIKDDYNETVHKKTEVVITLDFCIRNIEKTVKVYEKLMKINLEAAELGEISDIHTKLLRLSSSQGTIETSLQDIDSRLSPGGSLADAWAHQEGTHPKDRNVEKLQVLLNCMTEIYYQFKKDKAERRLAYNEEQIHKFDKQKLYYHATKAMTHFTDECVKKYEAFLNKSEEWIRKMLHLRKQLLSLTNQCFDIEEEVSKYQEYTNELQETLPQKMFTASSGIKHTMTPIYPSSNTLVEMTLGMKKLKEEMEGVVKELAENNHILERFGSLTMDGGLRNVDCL
How it was run: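 HEK293 cells grown in DMEM with 10% FBS at 37 °C, 5% CO2. NanoBRET assay run in dose–response per manufacturer's protocol with tracer K-5 at 0.5 μM. SEM calculated for assays run more than once.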

[2] = biological target: T2, Serine/threonine-protein kinase 17B (Homo sapiens) (UniProt O94768); experiment: Inhibition of full length recombinant human DRAK2 using KKRPQRRYSNVF as substrate at 1 uM incubated for 120 mins in presence of [gamma-33P-ATP] by radiometric scintillation assay relative to control
T2 sequence (whole entry): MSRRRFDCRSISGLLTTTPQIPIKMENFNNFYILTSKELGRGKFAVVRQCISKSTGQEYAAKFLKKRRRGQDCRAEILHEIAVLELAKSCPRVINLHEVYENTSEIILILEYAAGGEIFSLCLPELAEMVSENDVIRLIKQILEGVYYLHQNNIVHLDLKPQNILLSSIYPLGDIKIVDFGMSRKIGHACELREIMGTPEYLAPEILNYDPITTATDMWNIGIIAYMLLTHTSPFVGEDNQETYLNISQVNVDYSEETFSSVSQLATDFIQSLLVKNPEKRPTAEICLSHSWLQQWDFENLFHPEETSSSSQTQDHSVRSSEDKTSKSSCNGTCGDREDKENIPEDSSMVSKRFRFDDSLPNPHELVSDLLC
How it was run: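 Eurofins radiometric kinase assay with ATP at Km for each kinase. Compound was tested at a single 1 μM concentration in duplicate, and the result is reported as percent of control.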

[3] = biological target: T3, Serine/threonine-protein kinase 17A (Homo sapiens, UniProt Q9UEE5); experiment: Displacement of tracer K9 from NLuc fused DRAK1 (unknown origin) expressed in HEK293 cells by NanoBRET assay; assay type: cell-based
T3 sequence (Q9UEE5 whole entry): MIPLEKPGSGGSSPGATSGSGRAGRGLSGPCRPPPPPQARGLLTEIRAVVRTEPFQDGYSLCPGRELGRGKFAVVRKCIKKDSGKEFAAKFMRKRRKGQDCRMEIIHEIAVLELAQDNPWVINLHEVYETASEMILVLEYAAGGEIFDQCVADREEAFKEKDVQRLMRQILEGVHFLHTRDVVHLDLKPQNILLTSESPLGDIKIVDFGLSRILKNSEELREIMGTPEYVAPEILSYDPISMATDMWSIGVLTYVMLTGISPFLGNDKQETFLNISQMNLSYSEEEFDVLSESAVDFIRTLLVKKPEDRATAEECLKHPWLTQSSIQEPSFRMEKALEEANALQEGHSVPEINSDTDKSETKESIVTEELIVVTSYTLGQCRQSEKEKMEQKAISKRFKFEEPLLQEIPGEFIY

[4] = Kinetic solubility of compound in PBS at pH 7.4 incubated for 24 hrs by chemiluminscent nitrogen detection method; assay type: physicochemical; details: buffer, pH 7.4, 24 h
How it was run: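 Filtrates were quantified by total chemiluminescent nitrogen determination against a calibration curve, with correction for background nitrogen from DMSO and medium.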

[5] = biological target: MAP/microtubule affinity-regulating kinase 3 (Homo sapiens, UniProt P27448); experiment: Displacement of tracer K9 from NLuc fused MARK3 (unknown origin) expressed in HEK293 cells by NanoBRET assay; assay type: cell-based
[6] = Effective permeability in PBS at 7.4 incubated for 5 hrs by PAMPA analysis; assay type: ADME; details: pH 7.4, 5 h
How it was run: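 PAMPA: DMSO stocks were diluted in PBS pH 7.4 and placed in the donor compartment, with PBS pH 7.4 in the acceptor, for 5 h. Both compartments were quantified by CLND against a calibration curve, with background nitrogen correction. Effective permeability was calculated from donor and acceptor concentrations using measured rather than assumed solubility.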

[7] = biological target: T4, Myosin light chain kinase 2, skeletal/cardiac muscle (Homo sapiens, UniProt Q9H1R3); experiment: Inhibition of full length recombinant human MYLK2 using KKLNRTLSFAEPG as substrate incubated for 40 mins in presence of [gamma-33P-ATP] by radiometric scintillation assay
How it was run: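 Eurofins radiometric enzymatic assay with ATP at Km for each kinase. IC50 was derived from a 9-point dose–response curve run in duplicate.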

[8] = biological target: T5, MAP/microtubule affinity-regulating kinase 4 (Homo sapiens, UniProt Q96L34); experiment: Displacement of tracer K5 from NLuc fused MARK4 (unknown origin) expressed in HEK293 cells by NanoBRET assay; assay type: cell-based
T5 sequence (Q96L34 whole entry): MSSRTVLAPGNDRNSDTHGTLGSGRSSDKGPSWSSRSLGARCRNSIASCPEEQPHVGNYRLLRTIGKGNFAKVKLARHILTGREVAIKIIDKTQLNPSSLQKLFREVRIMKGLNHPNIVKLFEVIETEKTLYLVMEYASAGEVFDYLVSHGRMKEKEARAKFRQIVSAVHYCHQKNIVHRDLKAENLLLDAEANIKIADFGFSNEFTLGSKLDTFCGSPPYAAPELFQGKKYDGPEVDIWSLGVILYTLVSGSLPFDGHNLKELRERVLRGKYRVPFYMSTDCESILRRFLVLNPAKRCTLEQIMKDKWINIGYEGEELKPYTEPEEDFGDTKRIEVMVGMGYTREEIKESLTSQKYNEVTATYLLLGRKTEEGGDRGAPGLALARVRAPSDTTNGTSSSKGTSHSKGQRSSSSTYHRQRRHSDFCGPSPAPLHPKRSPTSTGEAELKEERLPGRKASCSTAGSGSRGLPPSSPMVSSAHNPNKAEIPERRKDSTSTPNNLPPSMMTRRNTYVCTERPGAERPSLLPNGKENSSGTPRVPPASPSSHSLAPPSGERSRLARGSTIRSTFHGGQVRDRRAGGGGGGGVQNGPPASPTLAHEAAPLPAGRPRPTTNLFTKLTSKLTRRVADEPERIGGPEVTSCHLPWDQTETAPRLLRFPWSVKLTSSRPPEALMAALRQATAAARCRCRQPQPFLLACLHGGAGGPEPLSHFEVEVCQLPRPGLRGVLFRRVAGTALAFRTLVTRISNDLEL

[9] = biological target: T4, Myosin light chain kinase 2, skeletal/cardiac muscle; experiment: Inhibition of NanoLuc-fused MYLK2 (unknown origin) expressed in HEK293 cells incubated for 2 hrs by NanoBRET assay; assay type: cell-based
How it was run: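 Cellular NanoBRET target-engagement assays were run by Carna Biosciences to the manufacturer's protocol. Dose–response was in singlicate, with compounds tested at concentrations up to 10 μM.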

T4 sequence (Q9H1R3 whole entry): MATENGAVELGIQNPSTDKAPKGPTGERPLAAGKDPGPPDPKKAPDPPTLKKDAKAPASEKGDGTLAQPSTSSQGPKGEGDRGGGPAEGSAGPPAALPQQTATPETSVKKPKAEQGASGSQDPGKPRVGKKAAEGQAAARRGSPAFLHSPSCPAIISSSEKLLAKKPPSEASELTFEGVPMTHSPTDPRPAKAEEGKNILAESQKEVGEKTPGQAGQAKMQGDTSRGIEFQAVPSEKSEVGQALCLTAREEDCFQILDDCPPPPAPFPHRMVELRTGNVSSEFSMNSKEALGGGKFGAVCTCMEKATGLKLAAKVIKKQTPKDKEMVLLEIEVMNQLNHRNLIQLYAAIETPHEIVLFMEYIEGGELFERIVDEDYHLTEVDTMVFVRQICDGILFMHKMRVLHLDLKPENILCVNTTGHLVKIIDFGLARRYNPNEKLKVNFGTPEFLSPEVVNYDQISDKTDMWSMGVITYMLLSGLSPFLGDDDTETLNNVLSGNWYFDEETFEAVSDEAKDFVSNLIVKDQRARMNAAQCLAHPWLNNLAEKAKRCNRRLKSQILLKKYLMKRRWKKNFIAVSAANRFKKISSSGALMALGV
Chain of MAP/microtubule affinity-regulating kinase 3 (P27448 whole entry, the tested form may be a part): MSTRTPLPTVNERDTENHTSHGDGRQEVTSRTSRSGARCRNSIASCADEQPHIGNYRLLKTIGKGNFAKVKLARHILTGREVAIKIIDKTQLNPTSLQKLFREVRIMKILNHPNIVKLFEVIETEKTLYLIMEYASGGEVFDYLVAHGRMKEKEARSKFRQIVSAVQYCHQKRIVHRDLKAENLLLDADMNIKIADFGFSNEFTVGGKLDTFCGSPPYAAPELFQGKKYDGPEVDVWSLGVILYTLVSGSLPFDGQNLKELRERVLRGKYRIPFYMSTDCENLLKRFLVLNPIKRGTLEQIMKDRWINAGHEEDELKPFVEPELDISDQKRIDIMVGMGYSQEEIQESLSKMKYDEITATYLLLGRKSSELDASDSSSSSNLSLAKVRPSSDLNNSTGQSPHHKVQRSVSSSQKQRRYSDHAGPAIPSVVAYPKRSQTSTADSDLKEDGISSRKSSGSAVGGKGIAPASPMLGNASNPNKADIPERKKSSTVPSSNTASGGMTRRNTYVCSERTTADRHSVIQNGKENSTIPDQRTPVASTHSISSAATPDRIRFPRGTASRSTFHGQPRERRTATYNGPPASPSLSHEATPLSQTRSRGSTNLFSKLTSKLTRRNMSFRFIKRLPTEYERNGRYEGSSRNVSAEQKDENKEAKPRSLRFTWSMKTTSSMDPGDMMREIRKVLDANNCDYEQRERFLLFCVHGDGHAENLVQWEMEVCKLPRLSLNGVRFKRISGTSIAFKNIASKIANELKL

Cc1nn(CC(F)(F)F)cc1Nc1nccc(NCCc2cnc[nH]2)n1
IC50 [1]: > 10 µM | % control [2]: 91% | IC50 [3]: > 10 µM | Kinetic solubility [4]: 177 µM | IC50 [5]: > 10 µM | Peff [6]: 6.23 10^-8cm/s | IC50 [7]: 0.479 µM | IC50 [8]: > 10 µM | IC50 [9]: 3.67 µM
